# SENP6 block: SENP6 protease inhibitors, primary screen, biochemical, luminescence, uHTS; inhibition, % at 10 µM; 330,000 compounds, 1.8% hits; AID 2599, 2010; Recombinant SENP6 catalytic domain, aminoluciferin luminescence; Sentrin-specific protease 6 (Homo sapiens), Q9GZR1;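 active = inhibition above about 50% at the single tested dose, limit read from the data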;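 note: plate controls were DMSO wells with enzyme for no effect and DMSO wells lacking enzyme for full effect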
# SENP1 FRET inh: human SENP1 catalytic domain inhibitors, primary screen, biochemical, FRET, uHTS. Sentrin-specific protease 1 (Homo sapiens), Q9P0U3. recombinant SENP1 catalytic domain, CyPet-SUMO1-YPet FRET cleavage. inhibition, % at 10 µM. 360,000 compounds, 0.21% hits. AID 624204, 2012;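 active = inhibition at least 30% at 10 µM, raw YFP signal under a set limit, fluorescence ratio 0.5 to 1.5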;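 note: 0% = enzyme with DMSO and 100% = no enzyme wells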
#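 Test system: hSENP1 catalytic domain, recombinant; Amount: 20 pM final SENP1 enzyme; Medium: Tris pH 8 buffer plus EDTA, NaCl, BME, BSA, NP40, catalase; Schedule: 50 min enzyme reaction, room temperature, light-protected; Technique: FRET fluorescence in CFP and YFP emission channels; Controls: no-enzyme wells low, DMSO-plus-enzyme wells high control.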
# SENP8 block-1: SENP8 protease inhibitors, primary screen, biochemical, luminescence. Sentrin-specific protease 8 (Homo sapiens), Q96LD8. purified SENP8, Z-RLRGG-aminoluciferin cleavage. inhibition, % at 10 µM. 330,000 compounds, 1.2% hits. AID 2540, 2010; in the data active = inhibition above about 50%
# Target sequence (Q96LD8 whole entry, looked up): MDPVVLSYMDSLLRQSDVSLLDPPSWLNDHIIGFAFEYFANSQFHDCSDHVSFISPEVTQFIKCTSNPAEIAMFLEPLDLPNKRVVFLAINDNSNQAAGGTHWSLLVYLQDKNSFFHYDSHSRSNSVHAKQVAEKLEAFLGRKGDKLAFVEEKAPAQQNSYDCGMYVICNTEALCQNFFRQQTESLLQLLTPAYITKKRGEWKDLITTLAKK
# SENP7 inh: SENP7 protease inhibitors, primary screen, biochemical, luminescence, uHTS | Sentrin-specific protease 7 (Homo sapiens), Q9BQF6 | AID 434973, 2010 | inhibition, % at 5 µM | recombinant SENP7, Z-RLRGG-aminoluciferin luminescence, 40 min | 330,000 compounds, 1.5% hits;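 active = inhibition above about 50% at the single test dose, limit read from the data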;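 note: plate controls were DMSO with enzyme for no effect and no enzyme buffer wells for full effect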
# Target sequence (Q9BQF6 706-1050 limits assumed): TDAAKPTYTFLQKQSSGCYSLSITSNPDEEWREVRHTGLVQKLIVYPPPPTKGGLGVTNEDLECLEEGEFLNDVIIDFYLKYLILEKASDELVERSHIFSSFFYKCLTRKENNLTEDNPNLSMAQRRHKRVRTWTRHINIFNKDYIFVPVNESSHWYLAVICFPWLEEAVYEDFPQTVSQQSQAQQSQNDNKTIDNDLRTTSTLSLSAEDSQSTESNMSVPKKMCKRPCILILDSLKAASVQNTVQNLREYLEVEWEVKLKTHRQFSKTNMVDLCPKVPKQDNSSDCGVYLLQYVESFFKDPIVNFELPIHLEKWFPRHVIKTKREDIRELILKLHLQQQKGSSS
# SENP8 block-2: human SENP8 protease inhibitors, primary screen, biochemical, fluorescence, Nedd8 protein substrate, uHTS; 360,000 compounds, 0.64% hits; recombinant SENP8; Sentrin-specific protease 8 (Homo sapiens), Q96LD8; inhibition, % at 20 µM; in the data active = inhibition mostly above about 40%, no sharp cut-off; inactive = mostly below about 27%
# Platelet DG rel: inhibitors of platelet dense granule secretion, primary screen, cell-based, MLPCN, human platelets; human platelet-rich plasma, SFLLRN dense granule ATP release, luminescence; inhibition, %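 (compounds screened at 7.5 µM in platelet-rich plasma)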; 300,000 compounds, 0.22% hits;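 active = mean replicate score, as percent of positive control, at or above 50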
# SENP8 conf: SENP8 protease inhibitors, retest, confirmation, biochemical, luminescence, single concentration | Recombinant SENP8, Z-RLRGG-aminoluciferin luminescence, 60 min | 6,200 compounds, 40% hits | inhibition, % at 12.5 µM | AID 488912, 2010 | shares compounds with SENP7 inh;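 active = mean inhibition across replicates above about 50%, limit read from the data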
# SENP6 confirm: SENP6 protease inhibitors, confirmation, biochemical, luminescence, single concentration. AID 488915, 2010. 6,200 compounds, 58% hits. recombinant SENP6, Z-RLRGG-aminoluciferin luminescence. shares compounds with SENP7 inh. inhibition, % at 12.5 µM
# SENP7 confirm: SENP7 protease inhibitors, retest, confirmation, biochemical, luminescence, single concentration. shares compounds with SENP7 inh. recombinant SENP7, Z-RLRGG-aminoluciferin luminescence, 40 min. inhibition, % at 12.5 µM. 6,200 compounds, 69% hits. AID 488917, 2010
# Casp3 SENP sel: caspase-3 protease inhibitors, confirmation, selectivity assay for SENP inhibitor project, biochemical, single concentration; purified caspase-3, Z-DEVD-aminoluciferin luminescence, 60 min; shares compounds with SENP7 inh; 6,200 compounds, 60% hits; inhibition, % at 12.5 µM;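 active = mean inhibition above about 50%, limit read from the data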;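 note: plate controls were enzyme with DMSO for no effect and wells without caspase-3 for full effect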
# SENP luc ctr: counter-screen for SENP inhibitors: luminescence interference | inhibition, % at 12.5 µM | 6,200 compounds, 39% hits | shares compounds with SENP7 inh | AID 488919 | Pre-incubated SENP8/Z-RLRGG-aminoluciferin, luciferase luminescence interference;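 active = mean inhibition above about 50% when retested at one dose, limit read from the data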;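 note: plate controls were DMSO wells with completed reaction for no effect and substrate without enzyme for full effect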
# Active calls of the source: *; i = inactive; ? = inconclusive; . = no result shown. Shown are actives, neighbours in structure and some others; about 2.6% of the full set was active somewhere.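 Rule for the calls, unless noted: active = mean inhibition above about 50% in the one-dose retest (limit read from the data); inactive = the rest.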
SMILES,SENP6 block,SENP1 FRET inh,SENP8 block-1,SENP7 inh,SENP8 block-2,Platelet DG rel,SENP8 conf,SENP6 confirm,SENP7 confirm,Casp3 SENP sel,SENP luc ctr
Cc1ccnc(NC(=O)c2ccc(Br)s2)c1,87.6*,0.7,82.0*,91.5*,10.5,28.9,86.2*,86.8*,98.3*,90.6*,87.8*
O=C(c1cc(-c2ccc(Cl)c(Cl)c2)on1)N1CCCCC1,34.5,0.1,13.8,57.1*,9.7,-1.8,19.9,20.2,24.2,11.5,5.4
O=C(Nc1cccnc1)c1cc(-c2ccccc2O)on1,7.6,2.6,88.4*,95.6*,9.8,20.6,72.8*,72.4*,98.8*,91.0*,89.3*
COC(=O)c1cc(C(=O)OCC(=O)N2CCCCC2)cc([N+](=O)[O-])c1,2.2,1.8,1.7,0.1,4.9,.,.,.,.,.,.
Oc1c(Cl)cc(Cl)cc1C=Nc1cc(C(F)(F)F)ccc1N1CCc2ccccc2C1,15.3,-23.3,95.9*,99.1*,-111.6,12.5,94.4*,96.1*,102.2*,95.4*,62.2*
Cn1c(-c2ccc3c(c2)OCO3)cc(=O)c2ccccc21,-12.6,0.4,-8.6,-0.1,7.5,-3.4,.,.,.,.,.
O=C(N/N=C/c1cccnc1)c1ccc2ccccc2c1O,5.1,-1.4,-2.9,-1.6,-228.6,.,.,.,.,.,.
CCOc1ccc(/C=N/Nc2ccccn2)cc1,83.7*,-0.8,91.4*,95.0*,10.3,17.3,62.9*,93.6*,101.9*,64.8*,12.2
O=C(/C=C\Nc1ccc2c(c1)OCO2)c1ccccn1,97.0*,-31.0,96.0*,99.9*,-298.6,58.3*,81.4*,97.2*,99.0*,92.4*,26.0
CCOC(=O)C1CCN(C(=O)CNC(=O)Cn2c(C)cc3ccccc3c2=O)CC1,0.8,3.0,3.5,6.0,-84.7,11.6,.,.,.,.,.
O=C(O)c1cc(/C=C/c2ccc(N3CCOCC3)cc2)nc2ccccc12,1.7,-31.0,70.0*,68.8*,-417.8,.,79.0*,78.5*,95.6*,90.3*,83.1*
CSc1ncccc1C(=O)OCC(=O)c1cc(C)n(C)c1C,53.8*,-2.1,37.2,37.1,0.6,.,14.5,45.9,82.5*,73.4*,45.0
COc1ccccc1NC(=O)c1cc2ccc(O)cc2o/c1=N\O,95.0*,-24.3,94.1*,94.8*,i,?,8.3,99.2*,102.6*,91.6*,51.7*
O=C(/C=C/Nc1cccc([N+](=O)[O-])c1)c1cccs1,70.0*,2.6,35.1,62.2*,11.5,-6.9,4.3,53.1*,88.3*,58.3*,57.4*
O=C(Nc1ccccn1)c1ccc2c(c1)OCO2,17.8,-1.1,52.3*,73.1*,14.6,11.0,0.8,66.2*,92.1*,90.4*,70.5*
COc1ccc2c(c1)CC/C(=C\Nc1ccc3c(c1)OCO3)C2=O,60.9*,-22.8,61.1*,53.7*,-103.7,1.5,3.3,59.6*,48.8,10.4,13.6
O=C(CCN1C(=O)/C(=C/c2ccc(Cl)cc2)SC1=S)Nc1cccc(C(=O)O)c1,7.9,1.0,34.4,4.7,18.2,30.7,.,.,.,.,.
O=C(NCC(c1cccs1)N1CCOCC1)c1cc2ccccc2oc1=O (stereo not given),2.0,-3.4,3.5,4.9,-71.3,.,.,.,.,.,.
CCN(CC)CC(=O)Nc1c(C)cccc1C,-1.4,1.0,0.7,2.1,5.1,.,.,.,.,.,.
COCCn1c(C)cc(C(=O)COC(=O)c2ccc(Br)o2)c1C,50.9*,1.6,35.1,41.4,4.1,10.5,43.9,40.4,79.9*,73.0*,63.7*
CCc1ccc(O)c(-c2cc(C(=O)Nc3cccnc3)[nH]n2)c1,-10.1,3.0,-6.5,-4.1,25.2,1.7,.,.,.,.,.
CCOc1ccc(-n2c(=O)c3sccc3n(CC(=O)NCC3CCCO3)c2=O)cc1 (stereo not given),-14.9,1.9,2.9,-3.7,2.9,5.1,.,.,.,.,.
O=C(CSc1ccc(-c2ccccn2)nn1)Nc1cccc(F)c1,-4.8,0.2,-2.8,-2.1,15.6,-31.0,.,.,.,.,.
COc1cc(C(=O)OCC(=O)c2cc(C)n(CC3CCCO3)c2C)cc(OC)c1C (stereo not given),-10.9,0.6,6.9,-15.6,-0.5,.,.,.,.,.,.
Cc1cc([N+](=O)[O-])cc(/C=N\NC(=O)C2COc3ccccc3O2)c1O (stereo not given),64.0*,-33.9,21.9,6.1,16.2,-9.2,23.7,11.7,66.1*,38.4,30.0
SMILES,SENP6 block,SENP1 FRET inh,SENP8 block-1,SENP7 inh,SENP8 block-2,Platelet DG rel,SENP8 conf,SENP6 confirm,SENP7 confirm,Casp3 SENP sel,SENP luc ctr
CCOc1ccc(C(=O)Nc2cc(C)ccn2)cc1,90.9*,0.4,90.8*,96.2*,10.5,75.9*,-12.4,89.8*,100.1*,96.4*,90.6*
O=C(Cc1ccccc1)Nc1cccc([N+](=O)[O-])c1,-0.9,1.2,5.4,2.3,13.0,4.5,.,.,.,.,.
CC(=O)N1c2ccc(S(=O)(=O)NCCC(=O)Nc3ccc(C)c(Cl)c3)cc2CC1C (stereo not given),-8.8,-0.5,-3.5,-2.8,11.4,-8.8,.,.,.,.,.
O=C(Nc1cccs1)Nc1ccc(Br)cc1F,64.4*,-0.2,10.7,13.0,4.3,-2.7,21.7,21.7,60.8*,22.7,22.1
Oc1cc(NCc2ccc(F)cc2)cc2cccnc12,22.9,-2.5,10.4,3.5,-23.7,.,.,.,.,.,.
Cc1ccc2c(c1)COc1c3ccc(C(=O)N4CCCCC4)cc3nn1-2,84.2*,2.9,81.3*,80.2*,-33.3,0.8,45.1,87.0*,95.8*,86.4*,18.0
C/C(=N\NC(=O)c1cccc(C)c1O)c1ccc(NC(=O)Cc2ccccc2)cc1,5.8,1.4,2.4,6.3,-236.4,16.3,.,.,.,.,.
